Reference: ChEMBL document CHEMBL3351600, “Sulfur, selenium and tellurium pseudopeptides: synthesis and biological evaluation” (Bioorg Med Chem, 2014)

Legend:
ACHN = assay: Growth inhibition of human ACHN cells after 48 hrs; type: functional; details: for TGI: read-out: pTGI (converted)
Outline: (§1)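 NCI-60 human tumour cell line panel screen run at the US National Cancer Institute under its standard cytotoxicity protocol. It covers leukaemia, NSCLC, colon, CNS, melanoma, ovarian, renal, prostate and breast lines. An initial single-dose test was followed by five-dose testing with 48 h compound exposure.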

CAKI-1 = assay: Growth inhibition of human CAKI-1 cells after 48 hrs; type: functional; details: CAKI-1, 48 h; for TGI: read-out: pTGI (converted); outline: as §1
SN12C = assay: Growth inhibition of human SN12C cells after 48 hrs; type: functional; details: for TGI: read-out: pTGI (converted)
Outline: (§2)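 Run by the NCI 58-cell-line screen under its standard cytotoxicity protocol. Compounds were first tested at a single dose, then at five doses. Cells were exposed to compound for 48 h.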

TK-10 = assay: Growth inhibition of human TK10 cells after 48 hrs; type: functional; details: TK-10, 48 h; for TGI: read-out: pTGI (converted); outline: as §2
[1] = Growth inhibition of human PC3 cells after 48 hrs; type: functional; details: PC-3, 48 h; for TGI: read-out: pTGI (converted); outline: as §1
MCF7 [2] = assay: Growth inhibition of human MCF7 cells after 48 hrs; type: functional; details: MCF7, 48 h; for TGI: read-out: pTGI (converted); outline: as §1
[3] = Growth inhibition of human Hs 578T cells after 48 hrs; type: functional; details: for TGI: read-out: pTGI (converted); outline: as §1
MDA-MB-468 = assay: Growth inhibition of human MDA-MB-468 cells after 48 hrs; type: functional; details: MDA-MB-468, 48 h; for TGI: read-out: pTGI (converted); outline: as §1
MCF7 [4] = assay: Cytotoxicity against human MCF7 cells assessed as cell viability after 24 hrs incubation by MTT assay; type: functional, cell-based; details: MCF7, 24 h
Outline: (§3)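 Cell lines came from DSMZ; primary human fibroblasts served as non-cancer controls. Cells were grown in medium with 10% FCS, seeded at 50,000 cells/ml, and grown 2 days at 37 °C, 10% CO2. Serial dilutions were then added for 24 h. MTT (final 0.5 mg/ml) was added for 2 h. Formazan was pelleted, PBS-washed, dissolved in isopropanol/0.4% HCl and read at 590 nm. Two parallel experiments were run. IC50 was taken as the concentration giving 50% of untreated-control absorbance.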

A-431 = assay: Cytotoxicity against human A431 cells assessed as cell viability after 24 hrs incubation by MTT assay; type: functional, cell-based; details: A-431, 24 h; outline: as §3
Saccharomyces cerevisiae = assay: Antimicrobial activity against Saccharomyces cerevisiae assessed as inhibition at 20 ug/6 mm disk after 1 to 2 days by agar diffusion assay; type: functional
Outline: (§4)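 Standard agar diffusion: 6-mm paper disks loaded with 20 µg of compound were placed on inoculated plates. Inhibition-zone diameter (mm) was read after 1 and 2 days of growth.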

Candida albicans = assay: Antimicrobial activity against Candida albicans assessed as inhibition at 20 ug/6 mm disk after 1 to 2 days by agar diffusion assay; type: functional; outline: as §4
Aspergillus niger = assay: Antimicrobial activity against Aspergillus niger assessed as inhibition at 20 ug/6 mm disk after 1 to 2 days by agar diffusion assay; type: functional; outline: as §4
Micrococcus luteus = assay: Antimicrobial activity against Micrococcus luteus assessed as inhibition at 20 ug/6 mm disk after 1 to 2 days by agar diffusion assay; type: functional; outline: as §4
Staphylococcus aureus = assay: Antimicrobial activity against Staphylococcus aureus assessed as inhibition at 20 ug/6 mm disk after 1 to 2 days by agar diffusion assay; type: functional; outline: as §4
Pseudomonas aeruginosa = assay: Antimicrobial activity against Pseudomonas aeruginosa assessed as inhibition at 20 ug/6 mm disk after 1 to 2 days by agar diffusion assay; type: functional; outline: as §4
Escherichia coli = assay: Antimicrobial activity against Escherichia coli tolC assessed as inhibition at 20 ug/6 mm disk after 1 to 2 days by agar diffusion assay; type: functional; outline: as §4
[5] = Growth inhibition of human RPMI8226 cells after 48 hrs; type: functional; details: RPMI-8226, 48 h; for CC50: read-out: pLC50 (the source's name) (converted); for TGI: read-out: pTGI (converted); outline: as §1
A549 = assay: Growth inhibition of human A549/ATCC cells after 48 hrs; type: functional; details: A549, 48 h; for CC50: read-out: pLC50 (the source's name) (converted); for TGI: read-out: pTGI (converted); outline: as §1
[6] = Growth inhibition of human EKVX cells after 48 hrs; type: functional; details: for CC50: read-out: pLC50 (the source's name) (converted); for TGI: read-out: pTGI (converted); outline: as §1
HOP-62 = assay: Growth inhibition of human HOP62 cells after 48 hrs; type: functional; details: HOP-62, 48 h; for CC50: read-out: pLC50 (the source's name) (converted); for TGI: read-out: pTGI (converted); outline: as §1
[7] = Growth inhibition of human HOP92 cells after 48 hrs; type: functional; details: HOP-92, 48 h; for CC50: read-out: pLC50 (the source's name) (converted); for TGI: read-out: pTGI (converted); outline: as §1
NCI-H226 = assay: Growth inhibition of human NCI-H226 cells after 48 hrs; type: functional; details: NCI-H226, 48 h; for CC50: read-out: pLC50 (the source's name) (converted); for TGI: read-out: pTGI (converted); outline: as §1
NCI-H322M = assay: Growth inhibition of human NCI-H322M cells after 48 hrs; type: functional; details: for CC50: read-out: pLC50 (the source's name) (converted); for TGI: read-out: pTGI (converted); outline: as §1
[8] = Growth inhibition of human HCT116 cells after 48 hrs; type: functional; details: HCT-116, 48 h; for CC50: read-out: pLC50 (the source's name) (converted); for TGI: read-out: pTGI (converted); outline: as §1
KM12 = assay: Growth inhibition of human KM12 cells after 48 hrs; type: functional; details: KM12, 48 h; for CC50: read-out: pLC50 (the source's name) (converted); for TGI: read-out: pTGI (converted); outline: as §1
U-251 = assay: Growth inhibition of human U251 cells after 48 hrs; type: functional; details: U-251, 48 h; for CC50: read-out: pLC50 (the source's name) (converted); for TGI: read-out: pTGI (converted); outline: as §2
MDA-MB-435 = assay: Growth inhibition of human MDA-MB-435 cells after 48 hrs; type: functional; details: MDA-MB-435, 48 h; for CC50: read-out: pLC50 (the source's name) (converted); for TGI: read-out: pTGI (converted); outline: as §1
[9] = Growth inhibition of human UACC257 cells after 48 hrs; type: functional; details: UACC-257, 48 h; for CC50: read-out: pLC50 (the source's name) (converted); for TGI: read-out: pTGI (converted); outline: as §2
[10] = Growth inhibition of human OVCAR4 cells after 48 hrs; type: functional; details: OVCAR-4, 48 h; for TGI: read-out: pTGI (converted); outline: as §1
[11] = Growth inhibition of human OVCAR8 cells after 48 hrs; type: functional; details: OVCAR-8, 48 h; for TGI: read-out: pTGI (converted); outline: as §1
[12] = Growth inhibition of human NCI-ADR-RES cells after 48 hrs; type: functional; details: for TGI: read-out: pTGI (converted); outline: as §1
A498 = assay: Growth inhibition of human A498 cells after 48 hrs; type: functional; details: A498, 48 h; for TGI: read-out: pTGI (converted); outline: as §1

## COc1ccc(N(CC(=O)NCCC[Te]c2ccccc2)C(=O)CNC(=O)OC(C)(C)C)cc1
ACHN
  GI50: 1550 nM
  LC50: > 100 µM
  TGI: 8.71 µM
CAKI-1
  GI50: 2090 nM
  LC50: > 100 µM
  TGI: 5.62 µM
SN12C
  GI50: 2040 nM
  LC50: > 100 µM
  TGI: 5.01 µM
TK-10
  GI50: 3.89 µM
  LC50: 100 µM
  TGI: 10.7 µM
[1]
  GI50: 1700 nM
  LC50: > 100 µM
  TGI: 10 µM
MCF7 [2]
  GI50: 2570 nM
  LC50 (concentration killing 50% of cells): 37.2 µM
  TGI: 7.59 µM
[3]
  GI50: 2750 nM
  LC50: > 100 µM
  TGI: 7.24 µM
MDA-MB-468
  GI50: 3160 nM
  LC50: 60.3 µM
  TGI: 11 µM
MCF7 [4]
  IC50: 5 µM
A-431
  IC50: 5000 nM
Saccharomyces cerevisiae
  diameter of the inhibition zone (DIZ): 0 mm
Candida albicans
  diameter of the inhibition zone (DIZ): 0 mm
Aspergillus niger
  diameter of the inhibition zone (DIZ): 0 mm
Micrococcus luteus
  diameter of the inhibition zone (DIZ): 7 mm
Staphylococcus aureus
  diameter of the inhibition zone (DIZ): 10 mm
Pseudomonas aeruginosa
  diameter of the inhibition zone (DIZ): 10 mm
Escherichia coli
  diameter of the inhibition zone (DIZ): 12 mm
[5]
  GI50: 2400 nM
  CC50: > 100 µM
  TGI: 7.24 µM
A549
  GI50: 525 nM
  CC50: 6.76 µM
  TGI: 2190 nM
[6]
  GI50: 324 nM
  CC50: > 100 µM
  TGI: 2.34 µM
HOP-62
  GI50: 2190 nM
  CC50: 11 µM
  TGI: 4.68 µM
[7]
  GI50: 2950 nM
  CC50: 66.1 µM
  TGI: 4.9 µM
NCI-H226
  GI50: 2290 nM
  CC50: 79.4 µM
  TGI: 5.37 µM
NCI-H322M
  GI50: 2290 nM
  CC50: > 100 µM
  TGI: 6.61 µM
[8]
  GI50: 2090 nM
  CC50: 49 µM
  TGI: 6.46 µM
KM12
  GI50: 3.31 µM
  CC50: 43.7 µM
  TGI: 11.5 µM
U-251
  GI50: 2400 nM
  CC50: 49 µM
  TGI: 6.46 µM
MDA-MB-435
  GI50: 3.31 µM
  CC50: 51.3 µM
  TGI: 13.5 µM
[9]
  GI50: 8.51 µM
  CC50: 61.7 µM
  TGI: 24 µM
[10]
  GI50: 22.4 µM
  LC50: > 100 µM
  TGI: > 100 µM
[11]
  GI50: 2400 nM
  LC50: > 100 µM
  TGI: 6.92 µM
[12]
  GI50: 2880 nM
  LC50: > 100 µM
  TGI: 7.24 µM
A498
  GI50: 2290 nM
  LC50: 33.9 µM
  TGI: 5.37 µM
other
  Retention_time: 1.548 min

## CC1=C(SCCC(=O)OCC(=O)NCCC[Te]c2ccccc2)C(=O)c2ccccc2C1=O
ACHN
  GI50: 2820 nM
  LC50: 40.7 µM
  TGI: 11 µM
CAKI-1
  GI50: 2950 nM
  LC50: 39.8 µM
  TGI: 11.2 µM
SN12C
  GI50: 1860 nM
  LC50: 31.6 µM
  TGI: 6.17 µM
TK-10
  GI50: 3.8 µM
  LC50: 38 µM
  TGI: 12.9 µM
[1]
  GI50: 2400 nM
  LC50: 42.7 µM
  TGI: 12 µM
MCF7 [2]
  GI50: 2950 nM
  LC50 (concentration killing 50% of cells): 57.5 µM
  TGI: 12.3 µM
[3]
  GI50: 2820 nM
  LC50: > 100 µM
  TGI: > 100 µM
MDA-MB-468
  GI50: 1660 nM
  LC50: 7.08 µM
  TGI: 3.39 µM
MCF7 [4]
  IC50: 12 µM
A-431
  IC50: 1000 nM
Saccharomyces cerevisiae
  diameter of the inhibition zone (DIZ): 0 mm
Candida albicans
  diameter of the inhibition zone (DIZ): 0 mm
Aspergillus niger
  diameter of the inhibition zone (DIZ): 19 mm
Micrococcus luteus
  diameter of the inhibition zone (DIZ): 11 mm
Staphylococcus aureus
  diameter of the inhibition zone (DIZ): 13 mm
Pseudomonas aeruginosa
  diameter of the inhibition zone (DIZ): 12 mm
Escherichia coli
  diameter of the inhibition zone (DIZ): 11 mm
[5]
  GI50: 2570 nM
  CC50: > 100 µM
  TGI: 9.33 µM
A549
  GI50: 1290 nM
  CC50: > 100 µM
  TGI: 3630 nM
[6]
  GI50: 1120 nM
  CC50: 53.7 µM
  TGI: 10.5 µM
HOP-62
  GI50: 1910 nM
  CC50: 23.4 µM
  TGI: 5.5 µM
[7]
  GI50: 1580 nM
  CC50: 19.5 µM
  TGI: 4.9 µM
NCI-H226
  GI50: 1290 nM
  CC50: 6.61 µM
  TGI: 2.88 µM
NCI-H322M
  GI50: 2880 nM
  CC50: 83.2 µM
  TGI: 12.6 µM
[8]
  GI50: 1660 nM
  CC50: 11.5 µM
  TGI: 4.17 µM
KM12
  GI50: 3.63 µM
  CC50: 52.5 µM
  TGI: 12.6 µM
U-251
  GI50: 3160 nM
  CC50: 45.7 µM
  TGI: 11.5 µM
MDA-MB-435
  GI50: 4.27 µM
  CC50: 57.5 µM
  TGI: 15.8 µM
[9]
  GI50: 2.75 µM
  CC50: 32.4 µM
  TGI: 7.94 µM
[10]
  GI50: 2.14 µM
  LC50: 29.5 µM
  TGI: 7.41 µM
[11]
  GI50: 2750 nM
  LC50: 51.3 µM
  TGI: 11.5 µM
[12]
  GI50: 2690 nM
  LC50: 55 µM
  TGI: 10.2 µM
A498
  GI50: 2000 nM
  LC50: 30.2 µM
  TGI: 7.41 µM
other
  Retention_time: 0.928 min
